Test results reported in ChEMBL document CHEMBL1124401, “1-(2,3-Dideoxy-beta-D-glycero-pent-2-enofuranosyl)thymine. A highly potent and selective anti-HIV agent” (J Med Chem, 1989).

Tests used:
[1] = test system: CCRF-CEM; test: In vitro antiviral test was performed on HIV(LAV strain) infected CEM cells; assay type: functional; conditions: Homo sapiens, read-out: ID50 (the source's name)
Method in brief: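 CEM-F cells infected with about 30 TCID50 of HIV (LAV strain), held 45 min at 37 °C, then given compound at various concentrations in culture medium and incubated 8 days. Virus expression read as p24 gag antigen in culture supernatant by sandwich/enzyme-capture ELISA. ID50 (μM) taken as the dose inhibiting 50% of virus expression.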

[2] = The 90% inhibitory concentration expresses cellular toxicity measured against normal human granulocyte-monocyte cells
[3] = test system: CCRF-CEM; test: Cellular toxicity measured in CEM cells
[4] = Cellular toxicity was measured in normal human granulocyte-monocyte progenitor cells (CFU-GM); conditions: read-out: ID50 (the source's name)
[5] = The 50% inhibitory concentration expresses cellular toxicity measured against normal human erythrocyte progenitor cells (BFU-E); conditions: read-out: ID50 (the source's name)
[6] = test system: Human immunodeficiency virus; test: The inhibition of compound was determined by reverse transcriptase assay using DNA as template; assay type: functional
Method in brief: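 HIV reverse transcriptase assay (DNA-dependent DNA polymerase activity) with poly(dA):oligo(dT) as DNA template/primer. Various triphosphate concentrations were tested, and Ki was derived from Dixon plots.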

[7] = test system: Human immunodeficiency virus; test: The inhibition of compound was determined by reverse transcriptase assay using RNA as template; assay type: functional
Method in brief: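 HIV reverse transcriptase assay with poly(rA):oligo(dT) as RNA template/primer. Various triphosphate concentrations were tested, and Ki was derived from Dixon plots.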

[8] = test system: CCRF-CEM; test: Cellular toxicity was measured in CEM cells after 8 days by using a [3H]- thymidine uptake assay; assay type: cell-based; conditions: human, 192 h, read-out: TCID50
Method in brief: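 Uninfected CEM cells treated with various compound concentrations for 8 days; cytotoxicity read by [3H]thymidine uptake and expressed as 50% tissue culture inhibitory dose (TCID50).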

[9] = The 50% inhibitory concentration expresses cellular toxicity measured against normal human granulocyte-monocyte cells

Row | SMILES | IC50 [1] | ID90 [2] | CC50 [3] | CC50 [4] | CC50 [5] | Ki [6] | Ki [7] | CC50 [8] | ID50 [9]
1 | Cc1cn([C@H]2C[C@H](N=[N+]=[N-])[C@@H](CO)O2)c(=O)[nH]c1=O [ZIDOVUDINE] | 0.1 µM | 20 µM | 29 µM | 1 µM | 6.7 µM | – | – | – | –
2 | Cc1cn([C@H]2C[C@H](N=[N+]=[N-])[C@@H](COP(=O)(O)OP(=O)(O)OP(=O)(O)O)O2)c(=O)[nH]c1=O [ZIDOVUDINE TRIPHOSPHATE] | – | – | – | – | – | 84 µM | 0.007 µM | – | –
3 | Cc1cn([C@H]2CC[C@@H](COP(=O)(O)OP(=O)(O)OP(=O)(O)O)O2)c(=O)[nH]c1=O | – | – | – | – | – | 84 µM | 0.05 µM | – | –
4 | Cc1cn([C@H]2C=C[C@@H](COP(=O)(O)OP(=O)(O)OP(=O)(O)O)O2)c(=O)[nH]c1=O [STAVUDINE TRIPHOSPHATE] | – | – | – | – | – | 70 µM | 0.032 µM | – | –
5 | Cc1cn([C@H]2C=C[C@@H](CO)O2)c(=O)[nH]c1=O [STAVUDINE] | 0.15 µM | > 100 µM | – | – | 10 µM | – | – | 90 µM | 100 µM
